Results published in ChEMBL document CHEMBL3233000, “Cytotoxic ent-kaurane diterpenoids from Isodon wikstroemioides” (J Nat Prod, 2014).

Key:
Format in all cases: functional, cell-based
RAW264.7 = test: Inhibition of nitric oxide production in LPS-stimulated mouse RAW264.7 cells after 18 hrs by griess reagent based plate reader analysis; conditions: RAW264.7, 18 h
How it was run: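 RAW264.7 macrophages seeded at 2 × 10^5 cells/well. Treated with serial dilutions (top concentration 25 μM), then stimulated with LPS 1 μg/mL for 18 h. Supernatant NO measured with Griess reagents, absorbance 550 nm. MG-132 was the positive control. Viability was checked in parallel by MTT (595 nm) to exclude cytotoxic interference.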

SW480 = test: Cytotoxicity against human SW480 cells assessed as growth inhibition after 48 hrs by MTS assay; conditions: SW480, 48 h
How it was run: (§1)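 Cell lines from ATCC, grown in RPMI-1640 or DMEM with 10% FBS at 37 °C, 5% CO2. Cells seeded, incubated 12 h at 37 °C, then screened at 40 μM for 48 h with MTS read-out. Where growth inhibition reached 50%, retested at 0.064, 0.32, 1.6, 8 and 40 μM in triplicate. Cisplatin and paclitaxel were positive controls. IC50 by Reed and Muench method.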

HL-60 = test: Cytotoxicity against human HL60 cells assessed as growth inhibition after 48 hrs by MTS assay; conditions: HL-60, 48 h; how it was run: as §1
SMMC-7721 = test: Cytotoxicity against human SMMC7721 cells assessed as growth inhibition after 48 hrs by MTS assay; conditions: SMMC-7721, 48 h; how it was run: as §1
A549 = test: Cytotoxicity against human A549 cells assessed as growth inhibition after 48 hrs by MTS assay; conditions: A549, 48 h; how it was run: as §1
MCF7 = test: Cytotoxicity against human MCF7 cells assessed as growth inhibition after 48 hrs by MTS assay; conditions: MCF7, 48 h; how it was run: as §1

IC50 (RAW264.7) | Compound | IC50 (SW480) | IC50 (HL-60) | IC50 (SMMC-7721) | IC50 (A549) | IC50 (MCF7)
9900 nM | C=C1C(=O)[C@@]23CC[C@@H]4[C@@](C)(CO)CCC[C@@]4(C=O)[C@@H]2CC[C@@H]1[C@H]3O | > 10000 nM | > 10000 nM | > 10000 nM | > 10000 nM | > 10000 nM
2800 nM | C=C1C(=O)[C@]23C[C@H]1CC[C@H]2[C@]1(CO)CCC[C@](C)(CO)[C@H]1C[C@H]3O | 4000 nM | > 10000 nM | 7100 nM | > 10000 nM | 7300 nM
3300 nM | C=C1C(=O)[C@]23C[C@H]1C[C@H](OC(C)=O)[C@H]2[C@]1(C)[C@@H](OC(C)=O)C[C@H](O)C(C)(C)[C@H]1C(=O)[C@@H]3OC(C)=O [ADENANTHIN] | 2000 nM | 3600 nM | 4000 nM | 3300 nM | 2800 nM
1900 nM | C=C1C(=O)[C@@]23[C@H](O)C[C@@H]4[C@@](C)(COC(C)=O)CCC[C@@]4(C)[C@@H]2C[C@H](O)[C@@H]1[C@H]3O [ALBOPILOSIN A] | 900 nM | 2000 nM | 1400 nM | 3200 nM | 1700 nM
1000 nM | C=C1C(=O)[C@@]23[C@H](O)C[C@@H]4[C@@](C)(CO)CCC[C@@]4(C)[C@@H]2CC[C@@H]1[C@H]3O [EXCISANIN C] | 1300 nM | 3000 nM | 2700 nM | 2100 nM | 1600 nM
800 nM | C=C1C(=O)[C@@]23[C@H](O)C[C@@H]4C(C)(C)CCC[C@@]4(C)[C@@H]2C[C@H](O)[C@@H]1[C@H]3O [ISOSCOPARIN L] | 600 nM | 500 nM | 1200 nM | 800 nM | 400 nM
2700 nM | C=C1C(=O)[C@@]23[C@H](O)C[C@H]4[C@@](C)(CCC[C@]4(C)C=O)[C@@H]2C[C@H](O)[C@@H]1[C@H]3O [MACROCALYXIN C] | 2100 nM | 3700 nM | 4000 nM | > 10000 nM | 3700 nM
1000 nM | C=C1C(=O)[C@@]23[C@H](O)C[C@@H]4C(C)(C)CCC[C@@]4(C)[C@@H]2[C@@H](O)C[C@@H]1[C@H]3O [PHYLLOSTACHYSIN F] | 1100 nM | 3300 nM | 2100 nM | 2300 nM | 1500 nM
7200 nM | C=C1C(=O)[C@@]23[C@H](O)C[C@@H]4C(C)(C)CCC[C@@]4(C)[C@@H]2[C@@H](O)[C@H](O)[C@@H]1[C@H]3OC(C)=O [RABDOKUNMIN A] | 4700 nM | 8800 nM | 5800 nM | > 10000 nM | > 10000 nM
1900 nM | C=C1C(=O)[C@@]23[C@H](O)C[C@@H]4C(C)(C)CCC[C@@]4(C)[C@@H]2[C@@H](O)[C@H](O)[C@@H]1[C@H]3O [RABDOLOXIN B] | 2400 nM | 2900 nM | 3400 nM | 4400 nM | 3000 nM
